Results published in article PMC11522000 (Nature Microbiology, 2024).

Experiments:
[1] = test system: C. parvum; assay: Neonatal calf efficacy study; type: in vivo, neonatal calves
Summary of the method: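 Infected neonatal calves received test compound orally by dosing syringe every 12 h for 7 days at 10 mg/kg birth weight, at least 2 h after feeding. Controls were vehicle-treated calves. The negative-control calf was sham-challenged so staff stayed blinded during dosing, clinical scoring of faecal consistency and faecal qPCR for oocysts.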

[2] = Stability in intestinal S9 fraction; type: in vitro ADME; details: dog
Summary of the method: (§1)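 Test compound added to intestinal S9 fraction of each species to start the reaction. Incubated in a shaking water bath at 37 °C, with samples taken at sequential timepoints. Samples quenched with ice-cold acetonitrile and analysed by LC-MS/MS. Half-life calculated from the rate of parent compound depletion.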

[3] = test system: C. parvum; assay: Time-kill assay, nanoluciferase-expressing C. parvum; type: cell-based, Cryptosporidium parvum
[4] = test system: human PXR; assay: PXR reporter gene assay; type: in vitro ADME
Summary of the method: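 CYP3A4 transactivation was measured in the human hepatoma line DPX-2, which overexpresses human PXR and carries a CYP3A4 promoter-luciferase reporter.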

[5] = 2 weeks GLP dog toxicology study with toxicokinetics; type: in vivo; details: for AUC(0-t): AUC0-8, dog
[6] = Lipophilicity; type: physicochemical
[7] = Stability in intestinal S9 fraction; type: in vitro ADME, calf; details: bovine
Summary of the method: as §1

[8] = test system: C. parvum; assay: Live imaging of C. parvum in HCT-8 cells; type: cell-based, Cryptosporidium parvum; details: compound at 3 h post infection
[9] = In vivo pharmacokinetic analysis; parameters: species or system mouse
Summary of the method: (§2)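 Animals were male C57BL/6 mice (8–10 weeks), Wistar rats (8–10 weeks) and beagle dogs (12–14 weeks). Each received oral and i.v. doses, with plasma sampling for PK parameters.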

[10] = 2 weeks GLP rat toxicology study with toxicokinetics; type: in vivo; details: both, Wistar; for AUC(0-t): AUC0-8, rat
Summary of the method: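 Male and female Wistar rats were about 7–8 weeks old at receipt and 9–10 weeks old at the start of dosing. They were dosed for 2 weeks at 50, 250 and 1000 mg/kg/day, with toxicokinetic plasma sampling.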

[11] = target: ATM (Homo sapiens, UniProt Q13315); assay: Kinase assay panel; type: biochemical
[12] = Plasma stability; type: in vitro ADME; details: dog
Summary of the method: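 Test compound was added to plasma and incubated at 37 °C in a shaking water bath, with samples taken at sequential timepoints. Samples were quenched with ice-cold acetonitrile and analysed by LC-MS/MS, and half-life was calculated from the depletion rate.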

[13] = In vivo pharmacokinetic analysis; details: male, Beagle, dog, plasma
Summary of the method: as §2

[14] = Cytotoxicity assay; type: cell-based, human; details: human, HepG2 cells (ATCC CRL-10741), HepG2 CC50, 96 h
[15] = Stability in intestinal S9 fraction; type: in vitro ADME; details: human
Summary of the method: as §1

[16] = test system: C. parvum; assay: DNA synthesis; type: cell-based, Cryptosporidium parvum; details: compound at 3 h post infection, EdU at 9 h
Summary of the method: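 HCT-8 cells were seeded at 5,000–25,000 per well on fibronectin-coated glass-bottom plates to reach 90–100% confluence, then infected with triggered oocysts. After 3 h at 37 °C, test compound or controls were added (DMSO neutral, cladosporin active) and incubation continued to about 9 h post infection. EdU was detected, vacuoles stained with VVL and nuclei with Hoechst, and wells imaged with a 40x objective.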

[17] = test system: MDR-transfected MDCK cells; assay: MDCK MDR1 permeability and efflux; type: in vitro ADME; details: MDCK MDR1, basolateral to apical
[18] = In vivo pharmacokinetics, all tested preclinical species; details: male, mouse, rat, dog, plasma, po
Summary of the method: as §2

[19] = test system: C. parvum; assay: Washout assay, nanoluciferase-expressing C. parvum; type: cell-based, Cryptosporidium parvum; details: exposure 2–6 h post infection
Summary of the method: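 HCT-8 cells were grown to ~90% confluence, then infected with 400 nanoluciferase-expressing oocysts per well. Before infection, oocysts were primed for excystation with 10 mM HCl in water (10 min, 37 °C), then 2 mM sodium taurocholate in DPBS with Ca/Mg (10 min, 16 °C). Luminescence was read over time. RLU taken soon after infection served as day 0 and was used to normalize each timepoint.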

[20] = Plasma protein binding; type: in vitro ADME; details: rat
[21] = test system: TK6 cells; assay: In vitro micronucleus test in TK6 cells; type: cell-based
[22] = Hepatocytes metabolic stability; type: in vitro ADME; details: rat
Summary of the method: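 Test compound was incubated with liver microsomes or hepatocytes of each species, and parent depletion was quantified by LC-MS/MS. From this, in vitro half-life and intrinsic clearance were derived, along with predicted metabolic clearance and hepatic extraction ratio.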

[23] = male, C57BL/6, mouse, plasma, iv, 1 mg/kg
[24] = male, C57BL/6, mouse, plasma, po, 10 mg/kg
[25] = plasma, po, 1000 mg/kg/day, EDI048 1000 mg/kg/day, day 1
[26] = plasma, po, 1000 mg/kg/day, EDI048 1000 mg/kg/day, day 14

Chain of ATM (Q13315 whole entry): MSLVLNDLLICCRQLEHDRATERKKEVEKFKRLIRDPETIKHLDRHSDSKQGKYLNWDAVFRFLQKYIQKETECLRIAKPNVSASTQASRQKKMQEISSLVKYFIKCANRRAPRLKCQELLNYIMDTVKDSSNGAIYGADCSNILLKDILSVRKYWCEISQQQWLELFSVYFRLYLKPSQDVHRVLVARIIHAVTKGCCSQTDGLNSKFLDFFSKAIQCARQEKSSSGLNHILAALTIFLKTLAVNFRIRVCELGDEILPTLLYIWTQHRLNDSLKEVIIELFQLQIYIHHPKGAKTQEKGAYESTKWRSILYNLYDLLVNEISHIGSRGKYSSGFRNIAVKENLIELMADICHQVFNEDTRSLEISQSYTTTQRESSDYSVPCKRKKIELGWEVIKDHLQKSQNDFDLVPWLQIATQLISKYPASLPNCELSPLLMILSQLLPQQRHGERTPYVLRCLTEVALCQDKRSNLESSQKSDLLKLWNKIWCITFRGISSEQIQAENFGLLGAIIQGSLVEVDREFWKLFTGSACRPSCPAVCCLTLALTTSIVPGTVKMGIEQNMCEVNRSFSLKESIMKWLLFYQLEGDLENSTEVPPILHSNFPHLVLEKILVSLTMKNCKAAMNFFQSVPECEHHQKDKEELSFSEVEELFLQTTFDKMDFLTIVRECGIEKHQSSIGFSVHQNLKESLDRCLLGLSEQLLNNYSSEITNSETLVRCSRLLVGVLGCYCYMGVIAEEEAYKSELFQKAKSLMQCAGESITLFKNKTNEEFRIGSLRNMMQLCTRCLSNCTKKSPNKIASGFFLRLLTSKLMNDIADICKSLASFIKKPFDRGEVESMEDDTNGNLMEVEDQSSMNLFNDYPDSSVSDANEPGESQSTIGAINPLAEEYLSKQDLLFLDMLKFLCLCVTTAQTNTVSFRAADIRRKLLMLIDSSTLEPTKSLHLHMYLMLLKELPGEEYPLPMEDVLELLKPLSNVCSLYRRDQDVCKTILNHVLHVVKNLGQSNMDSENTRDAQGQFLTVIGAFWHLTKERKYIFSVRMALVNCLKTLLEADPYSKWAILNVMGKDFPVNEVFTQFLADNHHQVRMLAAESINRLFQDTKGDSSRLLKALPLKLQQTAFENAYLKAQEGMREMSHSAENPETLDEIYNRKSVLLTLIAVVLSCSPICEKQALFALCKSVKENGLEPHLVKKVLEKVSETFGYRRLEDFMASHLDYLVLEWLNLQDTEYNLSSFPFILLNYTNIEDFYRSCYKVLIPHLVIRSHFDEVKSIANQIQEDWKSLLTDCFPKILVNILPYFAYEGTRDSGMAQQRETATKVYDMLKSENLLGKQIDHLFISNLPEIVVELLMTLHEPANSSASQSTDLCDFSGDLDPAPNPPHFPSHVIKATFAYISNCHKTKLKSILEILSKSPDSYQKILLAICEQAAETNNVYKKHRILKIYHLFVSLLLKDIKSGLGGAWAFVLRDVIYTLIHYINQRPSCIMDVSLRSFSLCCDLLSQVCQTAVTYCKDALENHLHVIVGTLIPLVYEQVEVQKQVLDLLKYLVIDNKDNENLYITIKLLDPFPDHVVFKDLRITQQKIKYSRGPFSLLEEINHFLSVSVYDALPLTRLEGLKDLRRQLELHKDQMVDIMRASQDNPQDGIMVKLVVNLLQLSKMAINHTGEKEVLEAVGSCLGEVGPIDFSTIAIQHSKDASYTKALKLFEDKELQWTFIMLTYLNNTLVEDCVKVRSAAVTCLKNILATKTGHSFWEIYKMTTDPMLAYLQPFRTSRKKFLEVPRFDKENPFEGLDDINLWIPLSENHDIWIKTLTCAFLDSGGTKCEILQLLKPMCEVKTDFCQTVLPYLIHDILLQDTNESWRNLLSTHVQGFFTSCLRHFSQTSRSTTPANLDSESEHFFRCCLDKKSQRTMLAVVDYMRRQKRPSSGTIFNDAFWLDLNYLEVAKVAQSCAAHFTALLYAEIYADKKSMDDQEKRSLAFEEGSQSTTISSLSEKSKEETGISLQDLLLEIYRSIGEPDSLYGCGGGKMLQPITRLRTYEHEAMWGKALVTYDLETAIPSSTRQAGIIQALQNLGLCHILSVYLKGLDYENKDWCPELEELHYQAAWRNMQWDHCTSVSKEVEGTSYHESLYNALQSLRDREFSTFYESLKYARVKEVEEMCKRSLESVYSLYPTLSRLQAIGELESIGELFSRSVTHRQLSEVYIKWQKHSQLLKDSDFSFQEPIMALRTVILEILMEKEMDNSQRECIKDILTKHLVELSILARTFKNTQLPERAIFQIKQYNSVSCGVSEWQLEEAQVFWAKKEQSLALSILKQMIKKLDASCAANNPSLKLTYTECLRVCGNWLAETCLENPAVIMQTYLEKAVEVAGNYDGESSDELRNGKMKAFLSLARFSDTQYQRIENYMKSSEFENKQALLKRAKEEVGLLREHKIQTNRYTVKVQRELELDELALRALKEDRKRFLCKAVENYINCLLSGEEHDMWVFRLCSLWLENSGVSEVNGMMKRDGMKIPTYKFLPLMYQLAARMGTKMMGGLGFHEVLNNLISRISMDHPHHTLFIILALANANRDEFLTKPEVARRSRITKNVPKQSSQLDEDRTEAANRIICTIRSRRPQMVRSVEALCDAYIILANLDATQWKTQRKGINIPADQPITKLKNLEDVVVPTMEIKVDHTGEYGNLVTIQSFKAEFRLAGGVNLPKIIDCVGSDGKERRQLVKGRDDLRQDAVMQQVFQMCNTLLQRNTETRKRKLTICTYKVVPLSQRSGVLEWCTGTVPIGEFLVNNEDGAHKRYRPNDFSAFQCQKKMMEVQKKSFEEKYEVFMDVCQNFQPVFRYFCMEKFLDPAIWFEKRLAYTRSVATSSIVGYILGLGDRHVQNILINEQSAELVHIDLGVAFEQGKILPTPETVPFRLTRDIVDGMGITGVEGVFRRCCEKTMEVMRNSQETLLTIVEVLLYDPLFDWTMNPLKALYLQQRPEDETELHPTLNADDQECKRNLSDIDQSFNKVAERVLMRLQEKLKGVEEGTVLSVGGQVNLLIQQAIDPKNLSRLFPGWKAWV

Which tolerability in calves ([1]; 10 mg kg^−1 every 12 h, 7 days) does the source give for `CNC(=O)c1ccc(-c2cnn3ccc(C(=O)N(C)c4ccc(Cl)c(C(=O)OC)c4)cc23)cc1` [EDI048, methyl 2-chloro-5-(N-methyl-3-(4-(methylcarbamoyl)phenyl)pyrazolo[1,5-a]pyridine-5-carboxamido)benzoate] here?
Its tolerability in calves is “tolerated the full 7 day course of EDI048 treatment without compound-related abnormalities”.

What about the “faecal consistency vs vehicle-treated calves” value ([1]; P < 0.0001) of the same molecule?
Its value is “improved faecal consistency”.

What about the “faecal oocyst shedding vs vehicle-treated calves” value ([1]; P = 0.0062) of the same molecule?
The value was “shed significantly fewer oocysts”.

And the “emergence of resistance during treatment” value ([1]; calf model)?
The value was “resistance did not emerge”.

And the “time to signs of resolution of diarrhea” value ([1]; post treatment)?
The value was ≤ 48 h.

And the “recrudescence after cessation of treatment” value ([1]; up to 7 days)?
The value was “No recrudescence of infection”.

And the half-life [2]?
The half-life was > 240 min.

And the “concentration achieving maximum rate of parasite elimination” value [3]?
The value was ≥ 27 nM.

And the “induction of human pregnane X receptor” value [4]?
Its value is “did not induce human pregnane X receptor”.

What about the NOAEL at 14 days ([5]; both, beagle, dog, in vivo, po) of the same molecule?
Its NOAEL at 14 days is 1000 mg/kg/day.

And the Tmax ([5]; both, beagle, dog, plasma, oral, dog toxicity study)?
The Tmax was ≤ 75 min.

What about the AUC(0-t) ([5]; both, beagle, dog, plasma, po, 1000 mg/kg/day, EDI048 1000 mg/kg/day, day 1) of the same molecule?
Its AUC(0-t) is 459 ng·h/mL.

And the AUC(0-t) ([5]; both, beagle, dog, plasma, po, 1000 mg/kg/day, EDI048 1000 mg/kg/day, day 14)?
Its AUC(0-t) is 634 ng·h/mL.

What about the Cmax ([5]; both, beagle, dog, plasma, po, 1000 mg/kg/day, Cmax, dog, EDI048 1000 mg/kg/day, day 14) of the same molecule?
Its Cmax is 169 ng/mL.

What about the Tmax ([5]; both, beagle, dog, plasma, po, 1000 mg/kg/day, dog, EDI048 1000 mg/kg/day, day 1) of the same molecule?
The Tmax was 57 min.

What about the Tmax ([5]; both, beagle, dog, plasma, po, 1000 mg/kg/day, dog, EDI048 1000 mg/kg/day, day 14) of the same molecule?
The Tmax was 45 min.

What about the “cardiovascular findings in dogs” value ([5]; up to 1000 mg/kg/day) of the same molecule?
The value was “no EDI048-related cardiovascular findings”.

What about the logD [6] of the same molecule?
The logD was 2.7.

What about the logP [6] of the same molecule?
Its logP is 3.65.

What about the half-life [7] of the same molecule?
Its half-life is 175 min.

What about the “live imaging of infected HCT-8 cells” value [8] of the same molecule?
Its value is “parasites were arrested at the meront stage, preventing egress”.

And the AUC [9, 23]?
Its AUC is 0.668 µM·h.

What about the Vd [9, 23] of the same molecule?
Its Vd is 1.05 L/kg.

And the clearance [9, 23]?
The clearance was 66.7 mL/min/kg.

What about the half-life [9, 23] of the same molecule?
Its half-life is 25.8 min.

And the AUC [9, 24]?
The AUC was 0.0204 µM·h.

And the Cmax [9, 24]?
The Cmax was 8.4 nM.

And the Tmax [9, 24]?
The Tmax was 60 min.

And the bioavailability [9, 24]?
Its bioavailability is 0.4%.

And the Cmax ([9]; mouse, oral 1 mg/kg)?
Its Cmax is “<LLOQ”.

What about the Cmax ([9]; mouse, oral 3 mg/kg) of the same molecule?
The Cmax was “<LLOQ”.

And the NOAEL at 14 days ([10]; in vivo, po)?
The NOAEL at 14 days was 1000 mg/kg/day.

And the Tmax ([10]; plasma, oral, rat toxicity study)?
The Tmax was 30 min.

What about the AUC(0-t) [10, 25] of the same molecule?
Its AUC(0-t) is 11.1 ng·h/mL.

What about the AUC(0-t) [10, 26] of the same molecule?
Its AUC(0-t) is 18.6 ng·h/mL.

And the Cmax ([10]; plasma, po, 1000 mg/kg/day, Cmax, EDI048 1000 mg/kg/day, day 14)?
The Cmax was 4.13 ng/mL.

And the Tmax [10, 25]?
Its Tmax is 30 min.

And the Tmax [10, 26]?
Its Tmax is 30 min.

And the IC50 [11]?
Its IC50 is 0.445 µM.

What about the “selectivity ATM over CpPI(4)K inhibition” value [11] of the same molecule?
The value was > 100 fold.

And the “Plasma T1/2” value [12]?
Its value is > 120 min.

What about the half-life ([12]; Plasma T1/2, dog plasma) of the same molecule?
The half-life was > 240 min.

And the AUC ([13]; iv, 0.1 mg/kg)?
Its AUC is 0.0779 µM·h.

And the Vd ([13]; iv, 0.1 mg/kg)?
Its Vd is 1.54 L/kg.

What about the clearance ([13]; iv, 0.1 mg/kg) of the same molecule?
The clearance was 45.7 mL/min/kg.

What about the half-life ([13]; iv, 0.1 mg/kg) of the same molecule?
Its half-life is 33.6 min.

What about the AUC ([13]; po, 0.3 mg/kg) of the same molecule?
Its AUC is 0.0118 µM·h.

What about the Cmax ([13]; po, 0.3 mg/kg) of the same molecule?
Its Cmax is 5.2 nM.

What about the Tmax ([13]; po, 0.3 mg/kg) of the same molecule?
Its Tmax is 45 min.

And the bioavailability ([13]; po, 0.3 mg/kg)?
Its bioavailability is 5.6%.

What about the CC50 at 96 h [14] of the same molecule?
The CC50 at 96 h was 28.1 µM.

And the half-life [15]?
The half-life was 235 min.

What about the “DNA synthesis (EdU incorporation)” value [16] of the same molecule?
Its value is “does not affect DNA synthesis”.

What about the “Permeability B–A” value [17] of the same molecule?
The value was 7.92 / 12.9 / 1.62 ×10^−6 cm s^−1.

What about the bioavailability [18] of the same molecule?
Its bioavailability is 0.4 to 5.6%.

And the “washout: effect of 4 h exposure on parasite growth” value [19]?
The value was “does not affect parasite growth”.

With `CN(C(=O)c1ccn2ncc(-c3ccc(C(N)=O)cc3)c2c1)c1ccc(C#N)cn1` [KDU731, 3–(4-carbamoylphenyl)-N-(5-cyanopyridin-2-yl)-N-methylpyrazolo [1,5-a]pyridine-5-carboxamide, reference compound] as the molecule, how does the “% Plasma protein binding” value [20] read?
Its value is 87.7%.

And the “In vitro TK6 Micronucleus (MN) test” value [21]?
Its value is “Negative”.

And the “Hepatocytes ER” value [22]?
Its value is 36%.

What about the hepatocyte CLint ([22]; hepatocytes) of the same molecule?
The hepatocyte CLint was 6.9 µL/min/1e6 cells.
